Data from ChEMBL document CHEMBL1145471, “Small molecule regulators of autophagy identified by an image-based high-throughput screen” (Proc Natl Acad Sci U S A, 2007).
The source made the active and inactive calls. The calls are words filed in the database; no cut-off is given here.

Key:
H4 [1] = assay: Decrease in FYVE-RFP+ vesicle intensity per cell in human H4 cells after 8 hrs relative to control; format: functional; parameters: concentration or dose not given beside the values
Summary of the method: (§1)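 H4 cells stably expressing FYVE-RFP (H4-FYVE), grown in DMEM with 10% FBS, penicillin/streptomycin and 2 mM L-glutamine at 37°C, 5% CO2, seeded in 96-well plates and exposed to compound. Fixed in 4% paraformaldehyde, nuclei stained with 3 μg/ml DAPI, FYVE-RFP+ vesicles quantified by high-throughput fluorescence microscopy against DMSO control. Triplicate wells, mean ± SD.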

H4 [2] = assay: Increase in light chain 3-GFP+ autophagosome vesicle number per cell in human H4 cells at 3.3 uM after 24 hrs by high throughput fluorescence microscopy relative to control; format: functional
Summary of the method: (§2)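 H4 cells stably expressing LC3-GFP, seeded in 96-well plates and exposed to compound for 24 h; fixed in 4% paraformaldehyde, nuclei stained with 3 μg/ml DAPI. Automated fluorescence microscopy scored number, size and intensity of LC3-GFP spots; values expressed relative to DMSO-treated wells, rapamycin positive control. Triplicate wells, mean ± SD; experiments repeated three times.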

H4 [3] = assay: Increase in light chain 3-GFP+ autophagosome vesicle intensity per cell in human H4 cells at 3.3 uM after 24 hrs by high throughput fluorescence microscopy relative to control; format: functional; summary of the method: as §2
H4 [4] = assay: Increase in long-lived protein degradation in human H4 cells after 24 hrs relative to control; format: functional; parameters: concentration or dose not given beside the values
H4 [5] = assay: Increase in long-lived protein degradation in human H4 cells after 1 hr relative to control; format: functional; parameters: concentration or dose not given beside the values
H4 [6] = assay: Induction of light chain 3-GFP level in human H4 cells at 3.3 uM after 24 hrs by high throughput fluorescence microscopy relative to control; format: functional
Summary of the method: (§3)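 H4 cells stably expressing LC3-GFP, kept in DMEM/10% FBS at 37°C, 5% CO2, were seeded in 96-well plates and exposed to compound for 24 h. Cells were then fixed in 4% paraformaldehyde and stained with 3 μg/ml DAPI. Automated fluorescence microscopy scored the number, size and intensity of LC3-GFP spots. Values are percent of DMSO wells, in triplicate, mean ± SD. Rapamycin served as positive control.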

H4 [7] = assay: Increase in light chain 3-GFP+ autophagosome vesicle area per cell in human H4 cells at 3.3 uM after 24 hrs by high throughput fluorescence microscopy relative to control; format: functional; summary of the method: as §2
H4 [8] = assay: Increase in long-lived protein degradation in human H4 cells after 2 hrs relative to control; format: functional; parameters: concentration or dose not given beside the values
H4 [9] = assay: Increase in long-lived protein degradation in human H4 cells after 4 hrs relative to control; format: functional; parameters: concentration or dose not given beside the values
H4 [10] = assay: Decrease in FYVE-RFP+ vesicle intensity per cell in human H4 cells after 2 hrs relative to control; format: functional; parameters: concentration or dose not given beside the values; summary of the method: as §1
H4 [11] = assay: Decrease in FYVE-RFP+ vesicle intensity per cell in human H4 cells after 4 hrs relative to control; format: functional; parameters: concentration or dose not given beside the values; summary of the method: as §1
H4 [12] = assay: Effect on FYVE-RFP+ vesicle intensity per cell in human H4 cells after 2 hrs relative to control; format: functional; parameters: concentration or dose not given beside the values; summary of the method: as §1
H4 [13] = assay: Increase in light chain 3-GFP+ autophagosome vesicle intensity per cell in human H4 cells at 5.7 uM after 24 hrs by high throughput fluorescence microscopy relative to control; format: functional; summary of the method: as §2
H4 [14] = assay: Increase in light chain 3-GFP+ autophagosome vesicle number per cell in human H4 cells at 5.7 uM after 24 hrs by high throughput fluorescence microscopy relative to control; format: functional; summary of the method: as §3
H4 [15] = assay: Effect on FYVE-RFP+ vesicle intensity per cell in human H4 cells after 4 hrs relative to control; format: functional; parameters: concentration or dose not given beside the values; summary of the method: as §1
H4 [16] = assay: Effect on FYVE-RFP+ vesicle intensity per cell in human H4 cells after 8 hrs relative to control; format: functional; parameters: concentration or dose not given beside the values; summary of the method: as §1
H4 [17] = assay: Increase in light chain 3-GFP+ autophagosome vesicle area per cell in human H4 cells at 5.7 uM after 24 hrs by high throughput fluorescence microscopy relative to control; format: functional; summary of the method: as §2
H4 [18] = assay: Induction of light chain 3-GFP level in human H4 cells at 5.7 uM after 24 hrs by high throughput fluorescence microscopy relative to control; format: functional; summary of the method: as §3
H4 [19] = assay: Induction of light chain 3-GFP level in human H4 cells at 3.6 uM after 24 hrs by high throughput fluorescence microscopy relative to control; format: functional
Summary of the method: (§4)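 H4 cells stably expressing LC3-GFP, grown in DMEM with 10% FBS, penicillin/streptomycin and 2 mM L-glutamine at 37°C, 5% CO2. Cells were seeded in 96-well plates and exposed to library compounds at 3–12 μM for 24 h, then fixed in 4% paraformaldehyde and stained with 3 μg/ml DAPI. LC3-GFP spot number, size and intensity were measured by high-throughput fluorescence microscopy and expressed relative to DMSO. Triplicates, mean ± SD.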

H4 [20] = assay: Increase in light chain 3-GFP+ autophagosome vesicle intensity per cell in human H4 cells at 3.6 uM after 24 hrs by high throughput fluorescence microscopy relative to control; format: functional
Summary of the method: (§5)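 H4 cells stably expressing LC3-GFP, seeded in 96-well plates and exposed to compound for 24 h; screening concentrations were 3–12 μM, with rapamycin 0.22 μM and bafilomycin A1 0.40 μM. Cells fixed in 4% paraformaldehyde and stained with 3 μg/ml DAPI. Number, size and intensity of LC3-GFP spots measured by high-throughput fluorescence microscopy and expressed as percent of DMSO-treated wells. Rapamycin was the positive control. Triplicate wells, mean ± SD; experiments repeated three times.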

H4 [21] = assay: Increase in light chain 3-GFP+ autophagosome vesicle number per cell in human H4 cells at 3.6 uM after 24 hrs by high throughput fluorescence microscopy relative to control; format: functional
Summary of the method: (§6)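 H4 cells stably expressing LC3-GFP were grown in DMEM with 10% FBS and 2 mM L-glutamine at 37°C, 5% CO2. They were exposed to each compound for 24 h, with DMSO as negative and rapamycin as positive control. Cells were then fixed in 4% paraformaldehyde and stained with 3 μg/ml DAPI. High-throughput fluorescence imaging scored LC3-GFP spot number, size and intensity, expressed relative to DMSO. Mean ± SD of triplicates; experiments repeated three times.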

H4 [22] = assay: Increase in light chain 3-GFP+ autophagosome vesicle area per cell in human H4 cells at 3.6 uM after 24 hrs by high throughput fluorescence microscopy relative to control; format: functional; summary of the method: as §5
H4 [23] = assay: Increase in light chain 3-GFP+ autophagosome vesicle area per cell in human H4 cells at 4.4 uM after 24 hrs by high throughput fluorescence microscopy relative to control; format: functional; summary of the method: as §5
H4 [24] = assay: Induction of autophagy in human H4 cells; format: functional, cell-based
H4 [25] = assay: Increase in light chain 3-GFP+ autophagosome vesicle number per cell in human H4 cells at 4.4 uM after 24 hrs by high throughput fluorescence microscopy relative to control; format: functional; summary of the method: as §6
H4 [26] = assay: Increase in light chain 3-GFP+ autophagosome vesicle intensity per cell in human H4 cells at 4.4 uM after 24 hrs by high throughput fluorescence microscopy relative to control; format: functional; summary of the method: as §6
H4 [27] = assay: Induction of light chain 3-GFP level in human H4 cells at 4.4 uM after 24 hrs by high throughput fluorescence microscopy relative to control; format: functional; summary of the method: as §4

Structure (SMILES) | Activity (H4 [1]) [%] | Activity (H4 [4]) [%] | Activity (H4 [5]) [%] | Activity (H4 [8]) [%] | Activity (H4 [9]) [%] | Activity (H4 [10]) [%] | Activity (H4 [11]) [%] | Activity (H4 [12]) [%] | Activity (H4 [15]) [%] | Activity (H4 [16]) [%] | also measured
COc1cc2c3cc1Oc1c(OC)c(OC)cc4c1[C@@H](Cc1ccc(OC(=O)c5ccc([N+](=O)[O-])cc5)c(c1)Oc1ccc(cc1)C[C@@H]3N(C)CC2)N(C)CC4 [E6 BERBAMINE] | 58.69 | 93.45 | 100.96 | 91.62 | 96.53 | 59.73 | 54.54 |  |  |  | Activity (H4 [2]): 389.35%; Activity (H4 [3]): 2447.47%; Activity (H4 [6]): 131.16%; Activity (H4 [7]): 693.82%
CC(C)(O)[C@H]1O[C@H]2CC[C@@]3(C)[C@@](O)(CC[C@H]4Cc5c([nH]c6ccccc56)[C@@]43C)C2=CC1=O [PAXILLINE] |  | 102.35 | 100.56 | 112.34 | 106.27 |  |  | 100.56 | 52.37 | 56.82 | Activity (H4 [13]): 205.83%; Activity (H4 [14]): 162.66%; Activity (H4 [17]): 185.52%; Activity (H4 [18]): 119.79%
CC[C@@]1([C@@H]2O[C@@H]([C@H]3O[C@@](O)(CO)[C@H](C)C[C@@H]3C)C[C@@H]2C)CC[C@H]([C@]2(C)CC[C@]3(C[C@H](O)[C@@H](C)[C@@H]([C@@H](C)[C@@H](OC)[C@H](C)C(=O)O)O3)O2)O1 [MONENSIN] | 59.14 | 107.54 | 107.28 | 123.64 | 109.16 | 81.22 | 66.44 |  |  |  | Activity (H4 [19]): 92.38%; Activity (H4 [20]): 639.29%; Activity (H4 [21]): 312.92%; Activity (H4 [22]): 418.31%
CC/C(=C(\c1ccccc1)c1ccc(OCCN(C)C)cc1)c1ccccc1 [TAMOXIFEN] |  | 114.97 | 70.67 | 101.24 | 105.85 |  |  | 77.66 | 71.55 | 85.37 | Activity (H4 [23]): 376.53%; Activity (H4 [24]): inactive; Activity (H4 [25]): 291.52%; Activity (H4 [26]): 585.87%; Activity (H4 [27]): 91.2%
